In one data set the test system is NCI-H460. In words: Cytostatic activity against human NCI-H460 cells. It is filed as ADME, cell-based.
The test system of another data set is Z-138. Description: Cytostatic activity against human Z138 cells. It is filed as ADME, cell-based.
In data set [1] the test system is Human betaherpesvirus 5. Description: Antiviral activity against Human cytomegalovirus Davis assessed as reduction in virus-induced cytopathogenicity by microscopic analysis. Format: functional, organism-based. Particulars: Human betaherpesvirus 5, Davis.
Data set [2] is described as follows: Cytostatic activity against human HAP1 cells. It is filed as ADME, cell-based.
Data set [3] deals with Human alphaherpesvirus 1. Description: Antiviral activity against thymidine kinase deficient and aciclovir resistant herpes simplex virus 1 KOS infected in HEL cells assessed as reduction in virus-induced cytopathogenicity by microscopic analysis. It is filed as functional, organism-based. Particulars: Human alphaherpesvirus 1, strain KOS.
A further data set relates to Human alphaherpesvirus 2. Description: Antiviral activity against herpes simplex virus 2 G infected in HEL cells assessed as reduction in virus-induced cytopathogenicity by microscopic analysis. It is filed as functional, organism-based. Particulars: Human alphaherpesvirus 2, G. A digest of the protocol:
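Confluent cell monolayers were inoculated with 100 CCID50 of virus or 20 PFU. After a 1–2 h adsorption, residual virus was removed and cultures were incubated with the test compounds at 200, 40, 8, 1.6 and 0.32 μM. Cytopathicity was scored once it was complete in untreated infected controls.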
(In general: Protection from cytopathic effect is a common read-out in antiviral testing.)

Data set [4] is described as follows: Cytotoxicity against HEL cells assessed as effect on cell morphology at 0.32 to 200 uM by microscopic analysis. Format: cell-based. Particulars: human.
The test system of data set [5] is Human alphaherpesvirus 3. Description: Antiviral activity against Varicella-zoster virus Oka harboring thymidine kinase infected in HEL cells assessed as reduction in virus plaque formation. Format: functional, organism-based. Particulars: Human alphaherpesvirus 3, Oka.
Another data set has as its system K562. Description: Cytostatic activity against human K562 cells. Format: ADME, cell-based.
The next data set deals with HL-60. Description: Cytostatic activity against human HL60 cells. Format: ADME, cell-based.
Data set [6] concerns Human alphaherpesvirus 1. In words: Antiviral activity against herpes simplex virus 1 KOS infected in HEL cells assessed as reduction in virus-induced cytopathogenicity by microscopic analysis. It is filed as functional, organism-based. Particulars: Human alphaherpesvirus 1, strain KOS.
Another data set relates to CAPAN-1. Description: Cytostatic activity against human Capan1 cells. It is filed as ADME, cell-based.
Data set [7] can be described thus: Cytostatic activity against human DND41 cells. Format: ADME, cell-based.
In data set [8] the test system is Human alphaherpesvirus 3. In words: Antiviral activity against thymidine kinase deficient Varicella-zoster virus 07-1 infected in HEL cells assessed as reduction in virus plaque formation. Particulars: Human alphaherpesvirus 3, 07-1, HEL. Format: functional, organism-based.
The next data set concerns TERT-RPE1. Description: Cytostatic activity against human hTERT-RPE1 cells. It is filed as ADME, cell-based. Particulars: RPE-1. A digest of the protocol:
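Cell proliferation was measured against the number of cells in untreated controls.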

In data set [9] the test system is Human betaherpesvirus 5. In words: Antiviral activity against Human cytomegalovirus AD169 assessed as reduction in virus-induced cytopathogenicity by microscopic analysis. Format: functional, organism-based. Particulars: Human betaherpesvirus 5, strain AD169.

The structures appear in SMILES notation.

Consider `CCOc1ccc(-c2cn3c(=O)c4ncn(CCC(CO)CO)c4nc3[nH]2)cc1`, for which the IC50 in the data set with NCI-H460 was 95.4 µM; with Z-138, above 100 µM; in data set [2], above 100 µM; in the data set on K562, above 100 µM; in the data set with HL-60 it was above 100 µM; in the data set on CAPAN-1, above 100 µM. The IC50 (in [7]; with TERT-RPE1) was above 100 µM in each case. Moreover, the EC50 is above 100 µM in the data set with Human betaherpesvirus 5 [1]; above 100 µM with Human alphaherpesvirus 1 [3]; above 20 µM with Human alphaherpesvirus 2; above 100 µM in the data set on Human alphaherpesvirus 3 [5]; 76.5 µM in the data set on Human alphaherpesvirus 1 [6]; above 100 µM in the data set with Human alphaherpesvirus 3 [8]. The EC50 in the data set with Human betaherpesvirus 5 [9] is above 100 µM. For the same molecule, the MCC at up to 200 µM in [4] was above 100 µM.
For the molecule `COc1ccc(-c2cn3c(=O)c4ncn(CCC(CO)CO)c4nc3[nH]2)cc1`, the IC50 (in the data set on NCI-H460; with Z-138; in [2]; in the data set on K562; in the data set on HL-60; in the data set with CAPAN-1) was above 100 µM throughout. The IC50 (in data set [7]; in the data set with TERT-RPE1) was above 100 µM in each case. Further, the EC50 with Human betaherpesvirus 5 [1] was above 100 µM; in the data set on Human alphaherpesvirus 1 [3], 0.8 µM; with Human alphaherpesvirus 2, 0.8 µM; in the data set on Human alphaherpesvirus 3 [5], 66.9 µM; with Human alphaherpesvirus 1 [6], 1.5 µM; in the data set on Human alphaherpesvirus 3 [8], 100 µM. Further, in the data set on Human betaherpesvirus 5 [9], the EC50 is above 100 µM. The MCC at up to 200 µM in data set [4] was above 100 µM.
For the molecule `O=c1c2ncn(CCC(CO)CO)c2nc2[nH]c(-c3ccc(F)cc3)cn12`, the IC50 in the data set on NCI-H460 is above 100 µM; with Z-138 it was above 100 µM; in data set [2] it was above 100 µM; in the data set on K562, above 100 µM; in the data set with HL-60, above 100 µM; in the data set with CAPAN-1, 82.8 µM. Also, the IC50 (in data set [7]; in the data set on TERT-RPE1) was above 100 µM each time. Further, the EC50 is above 100 µM in the data set with Human betaherpesvirus 5 [1]; 12 µM in the data set with Human alphaherpesvirus 1 [3]; 28 µM in the data set on Human alphaherpesvirus 2; above 100 µM in the data set with Human alphaherpesvirus 3 [5]; 8.9 µM with Human alphaherpesvirus 1 [6]; above 100 µM in the data set with Human alphaherpesvirus 3 [8]. For the same molecule, the EC50 in the data set with Human betaherpesvirus 5 [9] is above 100 µM. The MCC at up to 200 µM in data set [4] is above 100 µM.
Regarding `O=c1c2ncn(CCC(CO)CO)c2nc2[nH]c(-c3ccccc3)cn12`, the IC50 with NCI-H460 is above 100 µM; in the data set with Z-138 it was above 100 µM; in data set [2] it was above 100 µM; with K562, above 100 µM; in the data set with HL-60, above 100 µM; in the data set on CAPAN-1, 58.3 µM. Moreover, the IC50 was above 100 µM in [7] and 78.6 µM with TERT-RPE1. For the same molecule, the EC50 in the data set with Human betaherpesvirus 5 [1], in the data set with Human alphaherpesvirus 1 [3], with Human alphaherpesvirus 2, in the data set on Human alphaherpesvirus 3 [5], in the data set with Human alphaherpesvirus 1 [6] and with Human alphaherpesvirus 3 [8] was above 100 µM throughout. Moreover, the EC50 in the data set with Human betaherpesvirus 5 [9] is above 100 µM. In data set [4], the MCC at up to 200 µM is above 100 µM.
In the case of `Cc1ccc(-c2cn3c(=O)c4ncn(CCC(CO)CO)c4nc3[nH]2)cc1`, the IC50 (in the data set on NCI-H460; with Z-138; in [2]; in the data set with K562; in the data set with HL-60; with CAPAN-1) was above 100 µM throughout. Further, the IC50 (in data set [7]; in the data set on TERT-RPE1) was above 100 µM throughout. For the same molecule, the EC50 with Human betaherpesvirus 5 [1] was above 100 µM; with Human alphaherpesvirus 1 [3], above 100 µM; in the data set on Human alphaherpesvirus 2, above 100 µM; in the data set with Human alphaherpesvirus 3 [5] it was 63.1 µM; in the data set with Human alphaherpesvirus 1 [6], above 100 µM; in the data set on Human alphaherpesvirus 3 [8] it was above 100 µM. The EC50 with Human betaherpesvirus 5 [9] was above 100 µM. For the same molecule, the MCC at up to 200 µM in data set [4] was above 100 µM.
Turning to `Nc1nc2c(ncn2CCCCO)c(=O)[nH]1`, the IC50 is above 100 µM in the data set on NCI-H460; above 100 µM in the data set with Z-138; above 100 µM in [2]; above 100 µM in the data set with K562; above 100 µM in the data set with HL-60; 72.7 µM with CAPAN-1. Moreover, the IC50 (in data set [7]; in the data set with TERT-RPE1) was above 100 µM each time. Moreover, the EC50 in the data set on Human betaherpesvirus 5 [1] is above 100 µM; in the data set with Human alphaherpesvirus 1 [3], 10 µM; in the data set on Human alphaherpesvirus 2, 2.1 µM; with Human alphaherpesvirus 3 [5], 76.5 µM; in the data set with Human alphaherpesvirus 1 [6] it was 1.5 µM; in the data set on Human alphaherpesvirus 3 [8], above 100 µM. Further, the half-maximal effective concentration (EC50) in the data set on Human betaherpesvirus 5 [9] is above 100 µM. Moreover, the MCC at up to 200 µM in data set [4] is above 100 µM.
Turning to `O=c1c2ncn(CCC(CO)CO)c2nc2[nH]c(-c3ccc(Cl)cc3)cn12`, the IC50 was above 100 µM in the data set on NCI-H460; above 100 µM with Z-138; above 100 µM in data set [2]; above 100 µM in the data set with K562; above 100 µM in the data set with HL-60; 84.8 µM in the data set with CAPAN-1. Also, the IC50 (in [7]; in the data set on TERT-RPE1) was above 100 µM in each case. Further, the EC50 in the data set on Human betaherpesvirus 5 [1], with Human alphaherpesvirus 1 [3], in the data set on Human alphaherpesvirus 2, in the data set with Human alphaherpesvirus 3 [5], in the data set with Human alphaherpesvirus 1 [6] and with Human alphaherpesvirus 3 [8] was above 100 µM throughout. Further, the EC50 in the data set with Human betaherpesvirus 5 [9] is above 100 µM. Also, in data set [4], the MCC at up to 200 µM is above 100 µM.
As for `O=c1c2ncn(CCC(CO)CO)c2nc2[nH]c(-c3ccc(O)cc3)cn12`, the IC50 (with NCI-H460; with Z-138; in data set [2]; in the data set on K562; in the data set with HL-60; with CAPAN-1) was above 100 µM each time. Further, the IC50 (in data set [7]; in the data set on TERT-RPE1) was above 100 µM each time. Also, the EC50 in the data set on Human betaherpesvirus 5 [1] was above 100 µM; in the data set with Human alphaherpesvirus 1 [3] it was above 100 µM; in the data set with Human alphaherpesvirus 2, 2.3 µM; with Human alphaherpesvirus 3 [5], 9.6 µM; with Human alphaherpesvirus 1 [6] it was 7.6 µM; with Human alphaherpesvirus 3 [8] it was at least 74.5 µM. Moreover, in the data set on Human betaherpesvirus 5 [9], the half-maximal effective concentration (EC50) is above 100 µM. The MCC at up to 200 µM in data set [4] was above 100 µM.
Regarding `O=c1c2ncn(CCC(CO)CO)c2nc2[nH]c(-c3ccc(C(F)(F)F)cc3)cn12`, the IC50 is 12.5 µM with NCI-H460; 76.1 µM in the data set on Z-138; 37.8 µM in [2]; above 100 µM with K562; 55.3 µM with HL-60; 17.2 µM in the data set on CAPAN-1. The IC50 in [7] came out at 56.5 µM; in the data set with TERT-RPE1, 51.5 µM. The EC50 with Human betaherpesvirus 5 [1] was 76.5 µM; in the data set on Human alphaherpesvirus 1 [3], above 100 µM; in the data set on Human alphaherpesvirus 2, 31.7 µM; in the data set on Human alphaherpesvirus 3 [5], 49.5 µM; in the data set with Human alphaherpesvirus 1 [6] it was 20 µM; in the data set with Human alphaherpesvirus 3 [8] it was 100 µM. Besides, the EC50 in the data set with Human betaherpesvirus 5 [9] stood at 63.1 µM. In data set [4], the MCC at up to 200 µM was at least 100 µM.

One may read the IC50 as the concentration at which inhibition is half-maximal. By EC50 is commonly meant the concentration at which the effect is half-maximal.

For the origin of these results see ChEMBL document CHEMBL4368930, “Synthesis and anti-HSV activity of tricyclic penciclovir and hydroxybutylguanine derivatives” (Bioorg Med Chem, 2019).
